Measured values reported in ChEMBL document CHEMBL1132971, “New azolidinediones as inhibitors of protein tyrosine phosphatase 1B with antihyperglycemic properties” (J Med Chem, 2000).
Active and inactive are the calls of the source. The rule behind the calls is not given here.

How the values were obtained:
[1] = target: T1, Tyrosine-protein phosphatase non-receptor type 1 (Rattus norvegicus) (UniProt P20417); assay: Inhibition of PTPase (PTP1B) activity in rat hepatic membrane at 50 uM concentration, using pNPP as the substrate; format: cell membranes; settings: Liver
T1 sequence (whole entry): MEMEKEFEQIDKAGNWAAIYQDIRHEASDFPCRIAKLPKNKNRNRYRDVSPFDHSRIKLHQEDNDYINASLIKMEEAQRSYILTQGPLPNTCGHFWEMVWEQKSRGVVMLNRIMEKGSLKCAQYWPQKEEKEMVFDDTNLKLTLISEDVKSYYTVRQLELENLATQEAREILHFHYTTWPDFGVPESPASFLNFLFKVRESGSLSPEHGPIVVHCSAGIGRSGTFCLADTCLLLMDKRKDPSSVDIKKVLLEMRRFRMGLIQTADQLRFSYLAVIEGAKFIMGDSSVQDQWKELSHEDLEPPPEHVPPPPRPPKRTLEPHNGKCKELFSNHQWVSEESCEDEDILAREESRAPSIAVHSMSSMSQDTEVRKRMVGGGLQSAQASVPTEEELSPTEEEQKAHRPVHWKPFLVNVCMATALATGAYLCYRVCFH
Summary of the method: (§1)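 Liver membranes from male Sprague-Dawley rats (100-150 g), about 30 µg protein per well. Preincubated 10 min at 37 °C with compound in 1.25% DMSO in 50 mM HEPES pH 7.4. Then 6.33 mM pNPP for 30 min at 37 °C, stopped with NaOH. p-Nitrophenol read at 410 nm. Run in triplicate. Reported as percent of untreated control.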

[2] = target: T2, Tyrosine-protein phosphatase non-receptor type 1 (Rattus norvegicus, UniProt P20417); assay: Inhibition of PTPase activity using recombinant r-PTP1B and IR-triphosphopeptide as substrate; ND is no data.
T2 sequence (P20417 whole entry): T1 sequence (whole entry)
Summary of the method: (§2)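 Rat recombinant PTP1B in 33 mM TRIS-HCl, 2 mM EDTA, 50 mM β-mercaptoethanol, pH 7.4 (about 1000-2000 nmol/min/mg). Preincubated 10 min at 37 °C with or without compound in HEPES buffer pH 7.4. Released phosphate read by malachite green-ammonium molybdate at 650 nm against a phosphate standard. Quadruplicates. IC50 by four-parameter logistic fit.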

[3] = target: T3, Tyrosine-protein phosphatase non-receptor type 1 (Homo sapiens, UniProt P18031); assay: Concentration required to inhibit PTPase activity, recombinant Protein Tyrosine Phosphatase 1b as the enzyme; summary of the method: as §2
T3 sequence (P18031 whole entry): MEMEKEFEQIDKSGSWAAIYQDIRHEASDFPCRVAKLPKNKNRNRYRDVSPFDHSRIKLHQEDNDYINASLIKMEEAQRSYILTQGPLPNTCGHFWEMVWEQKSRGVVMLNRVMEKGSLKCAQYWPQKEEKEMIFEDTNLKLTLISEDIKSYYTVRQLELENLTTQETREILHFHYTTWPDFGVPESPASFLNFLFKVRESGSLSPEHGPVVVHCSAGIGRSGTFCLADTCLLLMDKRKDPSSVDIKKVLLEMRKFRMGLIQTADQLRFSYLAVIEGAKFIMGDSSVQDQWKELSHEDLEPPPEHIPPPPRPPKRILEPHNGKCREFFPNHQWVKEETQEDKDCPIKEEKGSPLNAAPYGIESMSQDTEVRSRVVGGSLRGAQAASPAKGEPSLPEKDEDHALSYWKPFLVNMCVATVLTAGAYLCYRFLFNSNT

[4] = test system: Mus musculus; assay: Evaluated in vivo for their ability to decrease plasma glucose levels in diabetic C57BL/KsJ db/db mouse at a dose 100 mg/kg/day, *p indicates <0.05; format: functional
Summary of the method: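 Mice dosed orally once daily for 4 days; plasma glucose and insulin measured and expressed as percent change versus a vehicle-treated group (mean ± SE, 4-6 mice/group). NS is generally less than -15% change. Significance is versus vehicle-treated mice.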

[5] = target: T1, Tyrosine-protein phosphatase non-receptor type 1 (Rattus norvegicus); assay: Inhibition of PTPase activity using recombinant r-PTP1B as the enzyme and IR-triphosphopeptide as substrate at 50 uM; summary of the method: as §2
[6] = target: T2, Tyrosine-protein phosphatase non-receptor type 1; assay: Inhibition of PTPase activity using recombinant r-PTP1B as the enzyme and IR-triphosphopeptide as substrate; summary of the method: as §2
[7] = target: T4, Tyrosine-protein phosphatase non-receptor type 1 (Mus musculus) (UniProt P35821); assay: In vivo ability to decrease plasma glucose levels in diabetic C57BL/KsJ ob/ob mouse at a dose 100 mg/kg/day; format: functional, organism-based
T4 sequence (whole entry): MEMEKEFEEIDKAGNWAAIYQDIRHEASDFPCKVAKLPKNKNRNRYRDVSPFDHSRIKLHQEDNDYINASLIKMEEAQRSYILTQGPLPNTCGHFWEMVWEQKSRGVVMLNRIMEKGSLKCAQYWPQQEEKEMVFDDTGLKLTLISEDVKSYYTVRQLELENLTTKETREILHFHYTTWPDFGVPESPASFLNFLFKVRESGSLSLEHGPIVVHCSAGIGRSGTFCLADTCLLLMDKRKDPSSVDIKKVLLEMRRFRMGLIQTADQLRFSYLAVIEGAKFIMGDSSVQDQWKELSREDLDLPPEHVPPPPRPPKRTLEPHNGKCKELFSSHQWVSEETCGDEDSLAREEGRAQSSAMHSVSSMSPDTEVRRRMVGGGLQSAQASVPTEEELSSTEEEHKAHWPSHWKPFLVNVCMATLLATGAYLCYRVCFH
Summary of the method: (§3)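 Diabetic db/db or ob/ob mice dosed orally once daily for 4 days. Plasma glucose and insulin reported as percent change from a vehicle-treated group. 4-6 mice per group. Significance set at p < 0.05 or p < 0.01 versus vehicle; NS means generally less than -15% change.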

[8] = target: T4, Tyrosine-protein phosphatase non-receptor type 1 (Mus musculus); assay: Ability to decrease plasma insulin levels in mouse at a dose 100 mg/kg/day; format: functional, organism-based; summary of the method: as §3
[9] = target: T1, Tyrosine-protein phosphatase non-receptor type 1 (Rattus norvegicus); assay: Inhibition of Protein-tyrosine phosphatase 1B activity in rat hepatic membrane at a concentration of 50 uM using pNPP as the substrate; format: cell membranes; settings: Liver; summary of the method: as §1
[10] = test system: Mus musculus; assay: Evaluated in vivo for their ability to decrease plasma glucose levels in diabetic C57BL/KsJ db/db mouse at a dose 100 mg/kg/day.; format: functional; summary of the method: as §3

SMILES	inhibition [1]	IC50 [6] [µM]	Decrease [7]	Decrease [8]	further results
CCCC/C(=C\Cn1oc(=O)n(CC(=O)O)c1=O)c1cccc(Oc2cc(Cl)cc(Cl)c2)c1	63%				IC50 [3]: 1.3 µM
C/C(=C\Cn1oc(=O)[nH]c1=O)c1ccc2oc(Cc3nc(-c4ccc(C(F)(F)F)cc4)oc3C)cc2c1	57%				Decrease [4]: 31%; inhibition [5]: 53%
CCCC/C(=C\Cn1oc(=O)[nH]c1=O)c1cccc(Oc2ccc(OC)cc2)c1	62%	10			
C/C(=C\Cn1oc(=O)[nH]c1=O)c1cccc(OCc2ccc3c(Cl)cccc3c2)c1	20%	16			
C/C(=C\Cn1oc(=O)[nH]c1=O)c1cccc(OCc2nc(-c3ccccc3)oc2C)c1 (stereo in doubt; 49)					inhibition [9]: 35%
C/C(Cn1oc(=O)[nH]c1=O)=C(/C)c1cccc(OCc2nc(-c3ccc(C(F)(F)F)cc3)oc2C)c1	47%				Decrease [10]: 20%
Cc1oc(-c2ccc(C(F)(F)F)cc2)nc1COc1cccc(/C(=C/Cn2oc(=O)n(CC(=O)O)c2=O)c2ccccc2)c1	24%				IC50 [3]: 0.85 µM
COc1cc(OCc2nc(-c3ccc(C(F)(F)F)cc3)oc2C)cc(/C(C)=C/Cn2oc(=O)[nH]c2=O)c1	49%				inhibition [5]: 12%
C/C(=C\Cn1oc(=O)[nH]c1=O)c1cccc(OCc2cc(C(F)(F)F)cc(C(F)(F)F)c2)c1		4.1			
C/C(=C\Cn1oc(=O)[nH]c1=O)c1cccc(OCc2coc(-c3ccc(C(F)(F)F)cc3)n2)c1	32%	19	Not significant	Not significant	
C/C(=C\Cn1oc(=O)[nH]c1=O)c1cccc(COc2cc(C(F)(F)F)cc(C(F)(F)F)c2)c1	64%	12			
CCCCCCCCC(=CCn1oc(=O)n(CC(=O)O)c1=O)c1cccc(OCc2nc(-c3ccc(C(F)(F)F)cc3)oc2C)c1	64%				IC50 [3]: 0.12 µM
C/C(=C\Cn1oc(=O)[nH]c1=O)c1cccc(OCc2nc(-c3ccccc3)oc2C)c1 (stereo in doubt; 67)					inhibition [9]: 25%
C/C(=C\Cc1nnn[nH]1)c1cccc(OCc2nc(-c3ccc(OC(F)(F)F)cc3)oc2C)c1	29%				IC50 [3]: 13 µM
CCCCCCCC/C(=C/Cn1oc(=O)n(CC(=O)O)c1=O)c1cccc(OCc2nc(-c3ccc(C(F)(F)F)cc3)oc2C)c1	57%				IC50 [3]: 0.16 µM
CCCC/C(=C\Cn1oc(=O)[nH]c1=O)c1cccc(Oc2ccc(C)cc2)c1	62%	13			
C/C(=C\CN1CC(=O)NC1=O)c1cccc(OCc2nc(-c3ccc(C(F)(F)F)cc3)oc2C)c1		13	Not significant	Not significant	
Cc1oc(-c2ccc(C(F)(F)F)cc2)nc1COc1cccc(/C(=C/Cn2oc(=O)[nH]c2=O)C2CCCCC2)c1	66%		Not significant	Not significant	inhibition [5]: 49%
CC1(COc2ccc(CC3SC(=O)NC3=O)cc2)CCCCC1 (centres undefined) [CIGLITAZONE]	20%				Decrease [10]: 32%
C/C(=C\CC1OC(=O)NC1=O)c1cccc(OCc2nc(-c3ccc(OCC(F)(F)F)cc3)oc2C)c1 (centres undefined)	37%		Not significant	Not significant	Decrease [10]: inactive; IC50 [2]: Not significant
Cc1oc(-c2ccc(C(F)(F)F)cc2)nc1COc1cccc(CCCn2oc(=O)[nH]c2=O)c1	54%		Not significant	Not significant	Decrease [4]: 21%; inhibition [5]: 4.3%
CCCC/C(=C\Cn1oc(=O)[nH]c1=O)c1cccc(Oc2ccccc2)c1	63%	2			
CCCCc1oc2ccccc2c1Cc1cccc(/C(C)=C/Cn2oc(=O)[nH]c2=O)c1		1.3			

More lines, main results first:

inhibition [1]	IC50 [6] [µM]	Decrease [7]	Decrease [8]	SMILES	further results
14%				Cc1oc(-c2ccc(C(F)(F)F)cc2)nc1COc1ccc2oc(Cn3oc(=O)[nH]c3=O)cc2c1	IC50 [2]: Not significant
51%		Not significant	Not significant	Cc1oc(-c2ccc(C(F)(F)F)cc2)nc1COc1cccc(C2(C)CC2Cn2oc(=O)[nH]c2=O)c1 (centres undefined)	inhibition [5]: 1%
56%		Not significant	Not significant	COc1ccc(/C(=C\Cn2oc(=O)[nH]c2=O)c2cccc(OCc3nc(-c4ccc(C(F)(F)F)cc4)oc3C)c2)cc1	inhibition [5]: 34%
38%		Not significant	Not significant	C/C(=C\C(C)n1oc(=O)[nH]c1=O)c1cccc(OCc2nc(-c3ccc(C(F)(F)F)cc3)oc2C)c1 (centres undefined)	Decrease [10]: 16%
31%				Cc1oc(-c2ccc(C(F)(F)F)cc2)nc1COc1ccc2c(c1)C=C/C2=C\Cn1oc(=O)[nH]c1=O	inhibition [5]: 83%
Not significant	43	Not significant	Not significant	C/C(=C\Cn1oc(=O)[nH]c1=O)c1ccccc1OCc1nc(-c2ccc(C(F)(F)F)cc2)oc1C	
52%		Not significant	Not significant	C/C(=C\Cn1oc(=O)[nH]c1=O)c1cccc(OCc2nc(-c3ccc(OCC(F)(F)F)cc3)oc2C)c1	Decrease [4]: 44%; IC50 [2]: Not significant
17%	3			C/C(=C\Cn1oc(=O)[nH]c1=O)c1cccc(OCc2noc(-c3ccccc3)n2)c1	
45%	24	Not significant	Not significant	C/C(=C\Cn1oc(=O)[nH]c1=O)c1cccc(OCCc2nc(-c3ccccc3)oc2C)c1	Decrease [10]: 38%
23%		Not significant	Not significant	C/C(=C\CC1OC(=O)NC1=O)c1cccc(OCc2nc(-c3ccccc3)oc2C)c1 (centres undefined)	Decrease [10]: 18%; IC50 [2]: Not significant
33%		Not significant	Not significant	Cc1oc(-c2ccc(Cl)cc2)nc1COc1cccc(/C=C/C(C)n2oc(=O)[nH]c2=O)c1 (centres undefined)	Decrease [10]: 20%; IC50 [2]: Not significant
23%		Not significant	Not significant	Cc1oc(-c2ccccc2)nc1COc1cccc(C#CC(C)n2oc(=O)[nH]c2=O)c1 (centres undefined)	
